Experimental data published in ChEMBL document CHEMBL4152245, “Design, synthesis and biological evaluation of benzo[cd]indol-2(1H)-ones derivatives as BRD4 inhibitors” (Eur J Med Chem, 2018).
pIC50: −log10 of the molar value. Calls of active or inactive are those of the source. The calls are words filed in the database; no cut-off is given here.

Key:
[1] = target: T1, Bromodomain-containing protein 4 (Homo sapiens, UniProt O60885); assay: (§1) Inhibition of His-tagged BRD4 bromodomain-1 (unknown origin) expressed in Escherichia coli BL21(DE3) at 5 uM using SGRGK(Ac)-GG-K(Ac)-GLG-K(Ac)-GGA-K(Ac)-RHRKVGG-K-Biotin as substrate preincubated for 15 mins followed by substrate addition measured after 10 mins by Alphascreen assay relative to control
How it was run: (§2)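 His-tagged BRD4_BD1 purified by Ni-NTA, anion exchange and gel filtration, tag retained. Assay buffer: 20 mM HEPES pH 7.4, 0.1% BSA, 0.01% Triton X-100, 1 mM DTT. Protein preincubated with compound 15 min at room temperature, biotinylated tetra-acetyl peptide added for 10 min, then streptavidin donor and nickel chelate acceptor beads for 60 min. Compounds screened at 20 and 5 µM; IC50 from three independent experiments.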

[2] = target: T1, Bromodomain-containing protein 4; assay: Binding affinity to His-tagged BRD4 bromodomain-1 (unknown origin) expressed in Escherichia coli BL21(DE3) assessed as change in melting temperature at 100 uM by SYPRO orange dye based thermal shift assay
How it was run: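 Buffer of 20 mM HEPES pH 7.4, 100 mM NaCl and 1 mM DTT, with 5× SYPRO Orange and 5 µM BRD4_BD1. Compound at 100 µM or 0.5% DMSO, DMSO matched across wells. Heated at 2.5 °C/min from 25 to 95 °C. Tm compared with the DMSO control.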

[3] = target: T1, Bromodomain-containing protein 4; assay: as §1, with “at 20” for “at 5”; how it was run: as §2
[4] = target: T1, Bromodomain-containing protein 4; assay: Inhibition of His-tagged BRD4 bromodomain-1 (unknown origin) expressed in Escherichia coli BL21(DE3) using SGRGK(Ac)-GG-K(Ac)-GLG-K(Ac)-GGA-K(Ac)-RHRKVGG-K-Biotin as substrate preincubated for 15 mins followed by substrate addition measured after 10 mins by Alphascreen assay; how it was run: as §2
[5] = target: T1, Bromodomain-containing protein 4; assay: Inhibition of BRD4 (unknown origin) by Alphascreen assay; how it was run: as §2
[6] = target: T1, Bromodomain-containing protein 4; assay: Inhibition of BRD4 in human MV4-11 cells assessed as downregulation of CDK6 mRNA expression after 6 hrs by RT-PCR analysis; format: cell-based
How it was run: (§3)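 MV4-11 cells at 5×10⁵/mL treated 6 h with various compound concentrations or DMSO. c-Myc, Bcl-2 and CDK6 transcripts quantified by qRT-PCR, normalized to B2M by the ΔΔCt method.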

[7] = target: T1, Bromodomain-containing protein 4; assay: Inhibition of BRD4 in human MV4-11 cells assessed as downregulation of c-MYC mRNA expression after 6 hrs by RT-PCR analysis; format: cell-based; how it was run: as §3
[8] = target: T1, Bromodomain-containing protein 4; assay: Inhibition of BRD4 in human MV4-11 cells assessed as downregulation of Bcl2 mRNA expression after 6 hrs by RT-PCR analysis; format: cell-based; how it was run: as §3
[9] = target: T1, Bromodomain-containing protein 4; assay: Inhibition of BRD4 in human MV4-11 cells assessed as downregulation of c-MYC protein expression after 6 hrs by Western blot analysis; format: cell-based
How it was run: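 MV4-11 cells at 5×10⁵/mL treated 6 h with various compound concentrations or DMSO. Immunoblotted with anti-c-Myc (1:1000, 4 °C overnight), then anti-rabbit secondary (1:10000, 1 h, room temperature).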

CWR22R = assay: Antiproliferative activity against human 22Rv1 cells after 72 hrs by CellTiter-Glo luminescent assay; format: functional, cell-based
How it was run: (§4)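 HUV-EC-C, MRC5, RPTEC, A549, MDA-MB-231 and 22Rv1 cells seeded at 3×10⁴/mL and exposed to serially diluted compounds or DMSO. Viability read by CellTiter-Glo luminescence. Each dilution point run in triplicate, averaged, and fitted.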

MRC5 = assay: Antiproliferative activity against human MRC5 cells after 72 hrs by CellTiter-Glo luminescent assay; format: cell-based; settings: mrc5, 72 h; how it was run: as §4
MDA-MB-231 = assay: Antiproliferative activity against human MDA-MB-231 cells after 72 hrs by CellTiter-Glo luminescent assay; format: functional, cell-based; how it was run: as §4
MV4-11 [10] = assay: Cell cycle arrest in human MV4-11 cells assessed as accumulation at G2-phase at 5 uM after 24 hrs by propidium iodide staining based flow cytometry (reference value: 7.76 to 8.93%); format: functional
MV4-11 [11] = assay: Cell cycle arrest in human MV4-11 cells assessed as accumulation at G1-phase after 24 hrs by propidium iodide staining based flow cytometry; format: functional
MV4-11 [12] = assay: Cell cycle arrest in human MV4-11 cells assessed as accumulation at G1-phase at 10 uM after 24 hrs by propidium iodide staining based flow cytometry (reference value: 61.39 to 63.23%); format: functional
MV4-11 [13] = assay: Cell cycle arrest in human MV4-11 cells assessed as accumulation at G2-phase at 20 uM after 24 hrs by propidium iodide staining based flow cytometry (reference value: 7.76 to 8.93%); format: functional
MV4-11 [14] = assay: Cell cycle arrest in human MV4-11 cells assessed as accumulation at G1-phase at 5 uM after 24 hrs by propidium iodide staining based flow cytometry (reference value: 61.39 to 63.23%); format: functional
RPTEC = assay: Antiproliferative activity against human RPTEC cells after 72 hrs by CellTiter-Glo luminescent assay; format: cell-based; how it was run: as §4
A549 = assay: Antiproliferative activity against human A549 cells after 72 hrs by CellTiter-Glo luminescent assay; format: functional, cell-based; how it was run: as §4
MV4-11 [15] = assay: Cell cycle arrest in human MV4-11 cells assessed as accumulation at S-phase at 20 uM after 24 hrs by propidium iodide staining based flow cytometry (reference value: 28.91 to 29.71%); format: functional
MV4-11 [16] = assay: Cell cycle arrest in human MV4-11 cells assessed as accumulation at G1-phase at 20 uM after 24 hrs by propidium iodide staining based flow cytometry (reference value: 61.39 to 63.23%); format: functional
HUVEC = assay: Antiproliferative activity against HUVEC after 72 hrs by CellTiter-Glo luminescent assay; format: cell-based; settings: human; how it was run: as §4
MV4-11 [17] = assay: Cell cycle arrest in human MV4-11 cells assessed as accumulation at G2-phase at 10 uM after 24 hrs by propidium iodide staining based flow cytometry (reference value: 7.76 to 8.93%); format: functional
MV4-11 [18] = assay: Cell cycle arrest in human MV4-11 cells assessed as accumulation at S-phase at 5 uM after 24 hrs by propidium iodide staining based flow cytometry (reference value: 28.91 to 29.71%); format: functional
MV4-11 [19] = assay: Antiproliferative activity against human MV4-11 cells after 72 hrs by CellTiter-Glo luminescent assay; format: functional, cell-based; settings: MV4-11, 72 h
How it was run: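 MV4-11 cells in RPMI 1640 with 10% FBS and 1% penicillin/streptomycin, seeded at 1×10⁵/mL. Compounds or DMSO added about 1 h later, then incubated 72 h. Viability read by CellTiter-Glo luminescence. Each dilution point run in triplicate, averaged, and fitted for IC50.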

MV4-11 [20] = assay: Cell cycle arrest in human MV4-11 cells assessed as accumulation at S-phase at 10 uM after 24 hrs by propidium iodide staining based flow cytometry (reference value: 28.91 to 29.71%); format: functional

inhibition [1] | ΔTm [2] | inhibition [3] | pIC50 [4] | inhibition [6] | inhibition [7] | inhibition [8] | inhibition [9] | SMILES | further results
98% | 13.2 °C | 100% | 5.81 | – | – | – | – | CCN1C(=O)c2cccc3c(S(=O)(=O)NCCO)ccc1c23 | –
– | – | – | – | – | – | – | – | Cc1sc2c(c1C)C(c1ccc(Cl)cc1)=C[C@@H](CC(=O)OC(C)(C)C)c1nnc(C)n1-2 | pIC50 [5]: 7.11
66% | 10.5 °C | 98% | 5.52 | Dose-dependent effect | Dose-dependent effect | Dose-dependent effect | Dose-dependent effect | CCN1C(=O)c2cccc3c(S(=O)(=O)N4CCC[C@@H]4C(=O)O)ccc1c23 | –
93% | 7.8 °C | 100% | 5.99 | Dose-dependent effect | Dose-dependent effect | Dose-dependent effect | Dose-dependent effect | CCN1C(=O)c2cccc3c(S(=O)(=O)N4CCC[C@@H]4C(=O)NN)ccc1c23 | –
59% | 3.4 °C | 99% | 5.17 | Dose-dependent effect | Dose-dependent effect | Dose-dependent effect | Dose-dependent effect | CCN1C(=O)c2cccc3c(S(=O)(=O)N4CCCC4)ccc1c23 | Activity (CWR22R): Active; Activity (MRC5): Non-Toxic; Activity (MDA-MB-231): Active; Activity (MV4-11 [10]): 5.47%; Activity (MV4-11 [11]): Dose-dependent effect; Activity (MV4-11 [12]): 80.04%; Activity (MV4-11 [13]): 2.9%; Activity (MV4-11 [14]): 73%; Activity (RPTEC): Non-Toxic; Activity (A549): Active; Activity (MV4-11 [15]): 9.88%; Activity (MV4-11 [16]): 87.22%; Activity (HUVEC): Non-Toxic; Activity (MV4-11 [17]): 4%; Activity (MV4-11 [18]): 21.52%; pIC50 (MV4-11 [19]): 4.93; Activity (MV4-11 [20]): 15.95%
87% | 13.9 °C | 100% | 5.84 | – | – | – | – | CCN1C(=O)c2cccc3c(S(=O)(=O)N4CCC[C@@H]4C(=O)Nc4ccccc4)ccc1c23 | –
